# Reference: ChEMBL document CHEMBL2375290, “Nonclassical antifolates, part 3: synthesis, biological evaluation and molecular modeling study of some new 2-heteroarylthio-quinazolin-4-ones” (Eur J Med Chem, 2013)
# Experiments:
# [1] = tested on: Escherichia coli; experiment: Antimicrobial activity against Escherichia coli after 24 hrs by micro-dilution susceptibility method
# [2] = target: T1, Dihydrofolate reductase (Bos taurus, UniProt P00376); experiment: Inhibition of bovine DHFR after 2 mins by spectrophotometry
# T1 sequence (P00376 whole entry): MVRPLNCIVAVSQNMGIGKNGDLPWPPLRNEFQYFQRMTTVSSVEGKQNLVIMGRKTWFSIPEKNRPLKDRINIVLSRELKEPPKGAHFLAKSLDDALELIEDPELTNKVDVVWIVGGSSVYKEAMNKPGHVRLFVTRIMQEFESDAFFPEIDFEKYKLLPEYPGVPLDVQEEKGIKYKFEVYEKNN
# [3] = tested on: Staphylococcus aureus; experiment: Antimicrobial activity against Staphylococcus aureus after 24 hrs by micro-dilution susceptibility method; format: functional
# Method in brief: (§1)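 Broth microdilution in Müller-Hinton broth against S. aureus IFO 3060, B. subtilis IFO 3007, E. coli IFO 3301 and P. aeruginosa IFO 3448. These are the same standard strains used in the disc-diffusion primary screen. Compounds were solubilized in DMSO. MIC recorded as the minimal inhibitory concentration.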
# [4] = tested on: Bacillus subtilis; experiment: Antimicrobial activity against Bacillus subtilis at 200 ug after 24 hrs by agar disc diffusion method; format: functional; settings: read-out: DIZ
# [5] = tested on: Pseudomonas aeruginosa; experiment: Antimicrobial activity against Pseudomonas aeruginosa at 200 ug after 24 hrs by agar disc diffusion method; format: functional; settings: read-out: DIZ
# [6] = tested on: Micrococcus luteus; experiment: Antimicrobial activity against Micrococcus luteus at 200 ug after 24 hrs by agar disc diffusion method; format: functional; settings: read-out: DIZ
# [7] = tested on: Staphylococcus aureus; experiment: Antimicrobial activity against Staphylococcus aureus at 200 ug after 24 hrs by agar disc diffusion method; format: functional; settings: read-out: DIZ
# [8] = tested on: Escherichia coli; experiment: Antimicrobial activity against Escherichia coli at 200 ug after 24 hrs by agar disc diffusion method; format: functional; settings: read-out: DIZ
# [9] = tested on: Bacillus subtilis; experiment: Antimicrobial activity against Bacillus subtilis after 24 hrs by micro-dilution susceptibility method; format: functional; method in brief: as §1
# [10] = tested on: A498; experiment: Cytotoxicity against human A498 cells at 10 uM after 48 hrs by coulter counter analysis; format: functional; settings: A498, 48 h, read-out: GI
# [11] = tested on: Malme-3M; experiment: Cytotoxicity against human MALME-3M cells at 10 uM after 48 hrs by coulter counter analysis; format: functional; settings: read-out: GI
# [12] = tested on: NCI-H226; experiment: Cytotoxicity against human NCI-H226 cells at 10 uM after 48 hrs by coulter counter analysis; format: functional; settings: NCI-H226, 48 h, read-out: GI
# [13] = Cytotoxicity against human NCI-ADR-RES cells at 10 uM after 48 hrs by coulter counter analysis; format: functional; settings: read-out: GI
# [14] = tested on: SN12C; experiment: Cytotoxicity against human SN12C cells at 10 uM after 48 hrs by coulter counter analysis; format: functional; settings: read-out: GI
# [15] = tested on: T47D; experiment: Cytotoxicity against human T47D cells at 10 uM after 48 hrs by coulter counter analysis; format: functional; settings: read-out: GI
# [16] = tested on: SR; experiment: Cytotoxicity against human SR cells at 10 uM after 48 hrs by coulter counter analysis; format: functional; settings: read-out: GI
# [17] = tested on: LOX IMVI; experiment: Cytotoxicity against human LOXIMVI cells at 10 uM after 48 hrs by coulter counter analysis; format: functional; settings: read-out: GI
# [18] = tested on: UO-31; experiment: Cytotoxicity against human UO31 cells at 10 uM after 48 hrs by coulter counter analysis; format: functional; settings: UO-31, 48 h, read-out: GI
# [19] = tested on: MDA-MB-435; experiment: Cytotoxicity against human MDA-MB-435 cells at 10 uM after 48 hrs by coulter counter analysis; format: functional; settings: MDA-MB-435, 48 h, read-out: GI
# [20] = tested on: SNB-19; experiment: Cytotoxicity against human SNB19 cells at 10 uM after 48 hrs by coulter counter analysis; format: functional; settings: SNB-19, 48 h, read-out: GI
# [21] = tested on: NCI-H23; experiment: Cytotoxicity against human NCI-H23 cells at 10 uM after 48 hrs by coulter counter analysis; format: functional; settings: NCI-H23, 48 h, read-out: GI
# [22] = tested on: Hs-578T; experiment: Cytotoxicity against human Hs578T cells at 10 uM after 48 hrs by coulter counter analysis; format: functional; settings: read-out: GI
# [23] = tested on: HL-60(TB); experiment: Cytotoxicity against human HL-60(TB) cells at 10 uM after 48 hrs by coulter counter analysis; format: functional; settings: HL-60, 48 h, read-out: GI
# [24] = tested on: MOLT-4; experiment: Cytotoxicity against human MOLT4 cells at 10 uM after 48 hrs by coulter counter analysis; format: functional; settings: MOLT-4, 48 h, read-out: GI
# [25] = tested on: CCRF-CEM; experiment: Cytotoxicity against human CCRF-CEM cells at 10 uM after 48 hrs by coulter counter analysis; format: functional; settings: read-out: GI
# [26] = Cytotoxicity against human EKVX cells at 10 uM after 48 hrs by coulter counter analysis; format: functional; settings: read-out: GI
# [27] = tested on: SF-295; experiment: Cytotoxicity against human SF295 cells at 10 uM after 48 hrs by coulter counter analysis; format: functional; settings: SF-295, 48 h, read-out: GI
# [28] = tested on: CAKI-1; experiment: Cytotoxicity against human Caki1 cells at 10 uM after 48 hrs by coulter counter analysis; format: functional; settings: CAKI-1, 48 h, read-out: GI
# [29] = tested on: NCI-H522; experiment: Cytotoxicity against human NCI-H522 cells at 10 uM after 48 hrs by coulter counter analysis; format: functional; settings: NCI-H522, 48 h, read-out: GI
# [30] = tested on: MDA-MB-231; experiment: Cytotoxicity against human MDA-MB-231 cells at 10 uM after 48 hrs by coulter counter analysis; format: functional; settings: MDA-MB-231, 48 h, read-out: GI
# [31] = tested on: UACC-62; experiment: Cytotoxicity against human UACC62 cells at 10 uM after 48 hrs by coulter counter analysis; format: functional; settings: UACC-62, 48 h, read-out: GI
# [32] = tested on: IGROV-1; experiment: Cytotoxicity against human IGROV1 cells at 10 uM after 48 hrs by coulter counter analysis; format: functional; settings: IGROV-1, 48 h, read-out: GI
# [33] = tested on: SNB-75; experiment: Cytotoxicity against human SNB75 cells at 10 uM after 48 hrs by coulter counter analysis; format: functional; settings: SNB-75, 48 h, read-out: GI
# [34] = tested on: OVCAR-4; experiment: Cytotoxicity against human OVCAR4 cells at 10 uM after 48 hrs by coulter counter analysis; format: functional; settings: OVCAR-4, 48 h, read-out: GI
# [35] = tested on: PC-3; experiment: Cytotoxicity against human PC3 cells at 10 uM after 48 hrs by coulter counter analysis; format: functional; settings: PC-3, 48 h, read-out: GI
# [36] = tested on: RPMI-8226; experiment: Cytotoxicity against human RPMI8226 cells at 10 uM after 48 hrs by coulter counter analysis; format: functional; settings: RPMI-8226, 48 h, read-out: GI
# [37] = tested on: MCF7; experiment: Cytotoxicity against human MCF7 cells at 10 uM after 48 hrs by coulter counter analysis; format: functional; settings: MCF7, 48 h, read-out: GI
# [38] = tested on: SK-MEL-5; experiment: Cytotoxicity against human SK-MEL-5 cells at 10 uM after 48 hrs by coulter counter analysis; format: functional; settings: SK-MEL-5, 48 h, read-out: GI
# [39] = tested on: A549; experiment: Cytotoxicity against human A549/ATCC cells at 10 uM after 48 hrs by coulter counter analysis; format: functional; settings: A549, 48 h, read-out: GI
# [40] = tested on: RXF 393; experiment: Cytotoxicity against human RXF393 cells at 10 uM after 48 hrs by coulter counter analysis; format: functional; settings: RXF 393, 48 h, read-out: GI
structure (smiles),measurement,setting,value
CCOC(=O)c1nc(N)sc1Sc1nc2ccc(Cl)cc2c(=O)n1Cc1ccccc1,MIC,[1],4 µg/mL
same,IC50,[2],1000 nM
same,MIC,[3],4 µg/mL
same,zone of inhibition at 200 µg/disc,[4],22 mm
same,zone of inhibition at 200 µg/disc,[5],8 mm
same,zone of inhibition at 200 µg/disc,[6],14 mm
same,zone of inhibition at 200 µg/disc,[7],20 mm
same,zone of inhibition at 200 µg/disc,[8],20 mm
same,MIC,[9],2 µg/mL
CCOC(=O)c1nc(N)sc1Sc1nc2ccc(C)cc2c(=O)n1-c1ccccc1,MIC,[1],4 µg/mL
same,IC50,[2],1000 nM
same,MIC,[3],2 µg/mL
same,zone of inhibition at 200 µg/disc,[4],26 mm
same,zone of inhibition at 200 µg/disc,[5],12 mm
same,zone of inhibition at 200 µg/disc,[6],14 mm
same,zone of inhibition at 200 µg/disc,[7],24 mm
same,zone of inhibition at 200 µg/disc,[8],18 mm
same,MIC,[9],2 µg/mL
Nc1ncc(Sc2nc3ccc(Cl)cc3c(=O)n2-c2ccccc2)s1,inhibition of growth at 10 µM,[10],< 10%
same,inhibition of growth at 10 µM,[11],< 10%
same,inhibition of growth at 10 µM,[12],25.7%
same,IC50,[2],4000 nM
same,inhibition of growth at 10 µM,[13],< 10%
same,inhibition of growth at 10 µM,[14],< 10%
same,inhibition of growth at 10 µM,[15],19.1%
same,MIC,[3],8 µg/mL
same,zone of inhibition at 200 µg/disc,[4],22 mm
same,zone of inhibition at 200 µg/disc,[5],8 mm
same,inhibition of growth at 10 µM,[16],29.1%
same,zone of inhibition at 200 µg/disc,[6],14 mm
same,inhibition of growth at 10 µM,[17],11.2%
same,inhibition of growth at 10 µM,[18],< 10%
same,inhibition of growth at 10 µM,[19],< 10%
same,zone of inhibition at 200 µg/disc,[7],18 mm
same,inhibition of growth at 10 µM,[20],< 10%
same,inhibition of growth at 10 µM,[21],10.9%
same,inhibition of growth at 10 µM,[22],< 10%
same,inhibition of growth at 10 µM,[23],< 10%
same,inhibition of growth at 10 µM,[24],< 10%
same,inhibition of growth at 10 µM,[25],< 10%
same,inhibition of growth at 10 µM,[26],12.9%
same,inhibition of growth at 10 µM,[27],< 10%
same,inhibition of growth at 10 µM,[28],24.1%
same,zone of inhibition at 200 µg/disc,[8],8 mm
same,MIC,[9],4 µg/mL
same,inhibition of growth at 10 µM,[29],14%
same,inhibition of growth at 10 µM,[30],21.5%
same,inhibition of growth at 10 µM,[31],< 10%
same,inhibition of growth at 10 µM,[32],< 10%
same,inhibition of growth at 10 µM,[33],< 10%
same,inhibition of growth at 10 µM,[34],< 10%
same,inhibition of growth at 10 µM,[35],10.2%
same,inhibition of growth at 10 µM,[36],< 10%
same,inhibition of growth at 10 µM,[37],19%
same,inhibition of growth at 10 µM,[38],< 10%
same,inhibition of growth at 10 µM,[39],< 10%
same,inhibition of growth at 10 µM,[40],< 10%
